The LC50 is the concentration lethal to half of the exposed cells or organisms. Higher therefore signals lower toxicity.

For one data set, the system named is MIA PaCa-2. Briefly: Cytotoxicity on pancreatic carcinoma (PACA-2) cell line. Conditions: Homo sapiens, read-out: ED50 (the source's name). Format: functional. Put shortly:
(§1)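 Human solid tumour cell line panel tested at the Purdue Cancer Center with a 7-day MTT viability assay under standard protocols. Cell lines were A-549 lung, MCF-7 breast, HT-29 colon, A-498 kidney, PC-3 prostate and PACA-2 pancreatic. Adriamycin served as positive control.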

For another data set, the system named is A498. Nature of the data set: Cytotoxicity on kidney carcinoma (A-498) cell line. The class given is functional. Conditions: Homo sapiens, read-out: ED50 (the source's name). The gist of the method: as §1
A further data set has as its system HT-29. Nature of the data set: Cytotoxicity on adenocarcinoma (HT-29 colon) cell line. Format: functional. As to conditions: Homo sapiens, read-out: ED50 (the source's name). The gist of the method: as §1
Data set [1] is described as follows: Lethal concentration against Brine Shrimp. The class given is organism-based. Conditions: artemia, in vivo. Put shortly: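 Brine shrimp lethality test run by a standard protocol on partitioned fractions, pooled chromatographic fractions and isolated compounds. LC50 values were determined and expressed in µg/mL.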
The next data set concerns PC-3. Nature of the data set: Cytotoxicity on prostate adenocarcinoma (PC-3) cell line. As to conditions: Homo sapiens, read-out: ED50 (the source's name). The class given is functional. Put shortly:
as §1

A further data set relates to A549. Nature of the data set: Cytotoxicity on lung carcinoma (A-549) cell line. Format: functional. As to conditions: Homo sapiens, read-out: ED50 (the source's name). Put shortly: as §1
The test system of a further data set is MCF7. Nature of the data set: Cytotoxicity on breast carcinoma (MCF-7) cell line. As to conditions: Homo sapiens, read-out: ED50 (the source's name). Format: functional. Put shortly:
as §1

≈ marks a conversion by molar mass, not a printed value.

Turning to `C=C(C)[C@]12C[C@@H](C)[C@@]34OC(Cc5ccccc5)(O[C@@H]1[C@@H]3C=C(COC(=O)Cc1ccc(O)c(OC)c1)C[C@]1(O)C(=O)C(C)=CC41)O2` (some centres undefined), the EC50 in the data set on MIA PaCa-2 came to 2.44 µg/mL (≈ 3.88 µM); in the data set on A498, 1.08 µg/mL (≈ 1.72 µM); with HT-29 it was 3 µg/mL (≈ 4.77 µM); in the data set with PC-3, 2.9 µg/mL (≈ 4.61 µM); in the data set on A549, 1.12 µg/mL (≈ 1.78 µM); with MCF7, 4.29 µg/mL (≈ 6.82 µM). In data set [1], the 50% lethal concentration (LC50) was found to be 281 µg/mL (≈ 447 µM).

Turning to `CC(=O)OCC1=C[C@H]2[C@@H]3C(C)(C)[C@]3(OC(=O)Cc3ccccc3)C[C@@H](C)[C@]2(O)C2C=C(C)C(=O)[C@@]2(O)C1` (some centres undefined), the EC50 in the data set on MIA PaCa-2 stood at 26.9 µg/mL (≈ 52.9 µM); in the data set with A498 it was 1.59 µg/mL (≈ 3.13 µM); in the data set on HT-29, 29.5 µg/mL (≈ 57.9 µM); with PC-3, 35.1 µg/mL (≈ 69 µM); in the data set with A549, 26.1 µg/mL (≈ 51.2 µM); in the data set with MCF7, 41.3 µg/mL (≈ 81.1 µM). The compound also yielded an LC50 in data set [1] of 12 µg/mL (≈ 23.7 µM).

For the compound `C=C(C)[C@]12C[C@@H](C)[C@@]34OC(Cc5ccccc5)(O[C@@H]1C3C=C(CO)C[C@]1(O)C(=O)C(C)=CC41)O2` (some centres undefined), the EC50 came to 3.55 µg/mL (≈ 7.64 µM) with MIA PaCa-2; 1.97 µg/mL (≈ 4.24 µM) in the data set on A498; 7.41 µg/mL (≈ 16 µM) with HT-29; 4.56 µg/mL (≈ 9.82 µM) with PC-3; 5.41 µg/mL (≈ 11.6 µM) in the data set with A549; 30.9 µg/mL (≈ 66.5 µM) with MCF7.

Take `C/C=C(/C)C(=O)O[C@@]12C[C@@H](C)[C@]3(O)C4C=C(C)C(=O)[C@@]4(O)CC(CO)=C[C@H]3[C@@H]1C2(C)C` (some centres undefined): the EC50 with MIA PaCa-2 stood at 37.2 µg/mL (≈ 86.5 µM); in the data set with A498, 46 µg/mL (≈ 107 µM); in the data set with HT-29, 26.5 µg/mL (≈ 61.6 µM); in the data set on PC-3 it was 17.9 µg/mL (≈ 41.6 µM); with A549, 11.6 µg/mL (≈ 26.9 µM); in the data set on MCF7, 69.9 µg/mL (≈ 162 µM). For the same compound, the median lethal concentration (LC50) in data set [1] is 115 µg/mL (≈ 266 µM).

With `C/C=C(/C)C(=O)O[C@@]12C[C@@H](C)[C@]3(O)C4C=C(C)C(=O)[C@@]4(O)CC(COC(C)=O)=C[C@H]3[C@@H]1C2(C)C` (some centres undefined), the EC50 is 30.3 µg/mL (≈ 64.2 µM) with MIA PaCa-2; 2.18 µg/mL (≈ 4.61 µM) in the data set on A498; 30.8 µg/mL (≈ 65.1 µM) in the data set with HT-29; 27.7 µg/mL (≈ 58.6 µM) with PC-3; 18.9 µg/mL (≈ 40 µM) in the data set on A549; 41.8 µg/mL (≈ 88.4 µM) in the data set with MCF7. The median lethal concentration (LC50) in data set [1] is 191 µg/mL (≈ 404 µM).

Take `CC1=CC2[C@@]3(O)[C@H](C)C[C@]4(OC(=O)CCCCCCC[C@H]5C[C@@H]5C)[C@H]([C@@H]3C(C)=C(CO)C[C@]2(O)C1=O)C4(C)C` (some centres undefined): the EC50 with MIA PaCa-2 is 1.92 µg/mL (≈ 3.54 µM); in the data set on PC-3, 2.44 µg/mL (≈ 4.5 µM); in the data set with A549, 2.85 µg/mL (≈ 5.25 µM).

Regarding `COc1cccc2c1C(=O)c1c(O)c3c(c(O)c1C2=O)C[C@@](O)(C(=O)CO)C[C@@H]3O[C@H]1C[C@H](N)[C@H](O)[C@H](C)O1` [DOXORUBICIN], the EC50 in the data set on MIA PaCa-2 amounted to 1.63 µg/mL (≈ 3 µM); with A498, 1.87 µg/mL (≈ 3.44 µM).

For the origin of these results see ChEMBL document CHEMBL1129484, “Selectively cytotoxic diterpenes from Euphorbia poisonii” (J Med Chem, 1996).
